From PubChem BioAssay AID488804 (Broad Institute, 2010)
Activity calls are given as the source filed them.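 Rule for the calls: active = luminescence cut by over half relative to the proteasome inhibitor control, with potency below ten times the top valid dose; inactive = no activity, or signal change in the wrong direction.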

Molecular target: 26S proteasome chymotrypsin-like activity (human)
Assay: inhibitors of cellular proteasome chymotrypsin-like activity, dose response, counter-screen, cell-based, U2OS, luminescence, dry powder, set 2 (AID 488804)
Settings: U2OS cells, Proteasome-Glo chymotrypsin luminescence; for activity change, negative = inhibition: at 38 µM (top of the series)
How it was run: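 System – U2OS cells, proteasome chymotrypsin-like activity · Quantity – 2,500 cells per well · Timing – cells 24 h/37 °C, compounds 4 h, reagent 2 h RT · Signal – luminescent Proteasome-Glo readout · Controls – MG132 positive control · Replication – duplicates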

With c1ccc(-c2nnc(-c3ccccn3)nc2NCCCN2CCOCC2)cc1 the “activity change, negative = inhibition” value was “inactive”.
O=C(NCCCN1CCOCC1)c1cc(-c2ccccc2)on1 was tested, and the “activity change, negative = inhibition” value was “inactive”.
In the case of O=C(Nc1ncc(-c2ccccc2)o1)c1cc(-c2ccccc2)on1, the AC50 was 38 µM.
With c1ccc(-c2nnc(-c3ccccn3)nc2N2CCC(N3CCOCC3)CC2)cc1 the “activity change, negative = inhibition” value was “inactive”.
With O=C(NCCN1CCCCC1)c1cc(-c2ccccc2)on1 the “activity change, negative = inhibition” value was “inactive”.
With Cc1ccccc1CNC(=O)c1cc(-c2ccccc2)on1 the “activity change, negative = inhibition” value was “inactive”.
In the case of c1ccc(-c2csc(Nc3nc(-c4ccccn4)nnc3-c3ccccc3)n2)cc1, the “activity change, negative = inhibition” value was “inactive”.
In the case of O=C(Nc1nc2ccccc2s1)c1cc(-c2ccccc2)on1, the “activity change, negative = inhibition” value was “inactive”.
With Cc1ccc(Nc2nc(-c3ccccn3)nnc2-c2ccccc2)cn1 the “activity change, negative = inhibition” value was “inactive”.
In the case of O=C(NCC1CC1)c1cc(-c2ccccc2)on1, the “activity change, negative = inhibition” value was “inactive”.
For O=C(NC1CCc2ccccc2C1)c1cc(-c2ccccc2)on1 (centres undefined), the “activity change, negative = inhibition” value was “inactive”.
In the case of c1ccc(-c2nnc(-c3ccccn3)nc2NCCN2CCOCC2)cc1, the “activity change, negative = inhibition” value was “inactive”.
In the case of c1ccc(-c2nnc(-c3ccccn3)nc2Nc2cnc3ccccc3n2)cc1, the “activity change, negative = inhibition” value was “inactive”.
In the case of Cc1cccc(Nc2nc(-c3ccccn3)nnc2-c2ccccc2)n1, the “activity change, negative = inhibition” value was “inactive”.
For c1ccc(-c2nnc(-c3ccccn3)nc2N2CCN(c3ccncc3)CC2)cc1, the “activity change, negative = inhibition” value was “inactive”.
With O=C(c1cc(-c2ccccc2)on1)N1CCC(CO)CC1 the “activity change, negative = inhibition” value was “inactive”.
For OCCCNc1nc(-c2ccccn2)nnc1-c1ccccc1, the “activity change, negative = inhibition” value was “inactive”.
For CC(C)(C)CCNc1nc(-c2ccccn2)nnc1-c1ccccc1, the “activity change, negative = inhibition” value was “inactive”.
With O=C(NCCCO)c1cc(-c2ccccc2)on1 the “activity change, negative = inhibition” value was “inactive”.
In the case of O=C(Nc1nc(-c2ccccc2)cs1)c1cc(-c2ccccc2)on1, the “activity change, negative = inhibition” value was “inactive”.
With c1ccc(-c2cnc(Nc3nc(-c4ccccn4)nnc3-c3ccccc3)s2)cc1 the “activity change, negative = inhibition” value was “inactive”.
Compound Cc1cccc(NC(=O)c2cc(-c3ccccc3)on2)n1 has an AC50 of 2.63 µM.
Cc1ccc(NC(=O)c2cc(-c3ccccc3)on2)cn1 was tested, and the “activity change, negative = inhibition” value was “inactive”.
For O=C(NCCCn1ccnc1)c1cc(-c2ccccc2)on1, the “activity change, negative = inhibition” value was “inactive”.
In the case of Cc1ccccc1CNc1nc(-c2ccccn2)nnc1-c1ccccc1, the “activity change, negative = inhibition” value was “inactive”.
c1ccc(CNc2nc(-c3ccccn3)nnc2-c2ccccc2)cc1 was tested, and the “activity change, negative = inhibition” value was “inactive”.
With O=C(NCCCCO)c1cc(-c2ccccc2)on1 the “activity change, negative = inhibition” value was “inactive”.
In the case of O=C(c1cc(-c2ccccc2)on1)N1CCN(c2ccncc2)CC1, the “activity change, negative = inhibition” value was “inactive”.
For O=C(NC1Cc2ccccc2C1)c1cc(-c2ccccc2)on1, the “activity change, negative = inhibition” value was “inactive”.
In the case of c1ccc(-c2nnc(-c3ccccn3)nc2Nc2nc3ccccc3s2)cc1, the “activity change, negative = inhibition” value was “inactive”.
With O=C(NCCN1CCOCC1)c1cc(-c2ccccc2)on1 the “activity change, negative = inhibition” value was “inactive”.
O=C(Nc1ccc2ccccc2n1)c1cc(-c2ccccc2)on1 was tested, and the “activity change, negative = inhibition” value was “inactive”.
For Cc1ccc(CNC(=O)c2cc(-c3ccccc3)on2)cc1, the “activity change, negative = inhibition” value was “inactive”.
CN(C)CCNC(=O)c1cc(-c2ccccc2)on1 was tested, and the “activity change, negative = inhibition” value was “inactive”.
CN1CCN(c2nc(-c3ccccn3)nnc2-c2ccccc2)CC1 was tested, and the “activity change, negative = inhibition” value was “inactive”.
In the case of Cc1ccc(CNc2nc(-c3ccccn3)nnc2-c2ccccc2)cc1, the “activity change, negative = inhibition” value was “inactive”.
CN(C)c1nc(-c2ccccn2)nnc1-c1ccccc1 was tested, and the “activity change, negative = inhibition” value was “inactive”.
In the case of Cn1c(-c2ccccc2)cnc1Nc1nc(-c2ccccn2)nnc1-c1ccccc1, the “activity change, negative = inhibition” value was “inactive”.
With O=C(Nc1nnc(-c2ccccc2)s1)c1cc(-c2ccccc2)on1 the “activity change, negative = inhibition” value was “inactive”.
In the case of CN1CCN(C(=O)c2cc(-c3ccccc3)on2)CC1, the “activity change, negative = inhibition” value was “inactive”.
With O=C(Nc1cnc2ccccc2c1)c1cc(-c2ccccc2)on1 the “activity change, negative = inhibition” value was “inactive”.
For O=C(NCC1CCCCC1)c1cc(-c2ccccc2)on1, the “activity change, negative = inhibition” value was “inactive”.
With CCCCNC(=O)c1cc(-c2ccccc2)on1 the AC50 was 38 µM.
O=C(Nc1cn2ccccc2n1)c1cc(-c2ccccc2)on1 gave an AC50 of 6.99 µM.
With Cc1cccc(CNC(=O)c2cc(-c3ccccc3)on2)c1 the “activity change, negative = inhibition” value was “inactive”.
c1ccc(-c2nnc(-c3ccccn3)nc2NCC2CCCCC2)cc1 was tested, and the “activity change, negative = inhibition” value was “inactive”.
Cn1c(-c2ccccc2)cnc1NC(=O)c1cc(-c2ccccc2)on1 was tested, and the “activity change, negative = inhibition” value was “inactive”.
With CC(C)(C)CCNC(=O)c1cc(-c2ccccc2)on1 the “activity change, negative = inhibition” value was “inactive”.
Compound O=C(Nc1ncc2ccccc2n1)c1cc(-c2ccccc2)on1 has an AC50 of 23.5 µM.
With c1ccc(-c2nnc(Nc3nc(-c4ccccn4)nnc3-c3ccccc3)s2)cc1 the “activity change, negative = inhibition” value was “inactive”.
With Cn1c(NC(=O)c2cc(-c3ccccc3)on2)nc2ccccc21 the “activity change, negative = inhibition” value was “inactive”.
For O=C(c1cc(-c2ccccc2)on1)N1CCC(N2CCCC2)CC1, the “activity change, negative = inhibition” value was “inactive”.
With c1ccc(-c2nnc(-c3ccccn3)nc2NCC2CC2)cc1 the “activity change, negative = inhibition” value was “inactive”.
O=C(c1cc(-c2ccccc2)on1)N1CCc2cccnc21 was tested, and the “activity change, negative = inhibition” value was “inactive”.
OCC1CCN(c2nc(-c3ccccn3)nnc2-c2ccccc2)CC1 was tested, and the “activity change, negative = inhibition” value was “inactive”.
Cc1cccc(CNc2nc(-c3ccccn3)nnc2-c2ccccc2)c1 was tested, and the “activity change, negative = inhibition” value was “inactive”.
O=C(NCc1ccccc1)c1cc(-c2ccccc2)on1 was tested, and the “activity change, negative = inhibition” value was “inactive”.
With O=C(c1cc(-c2ccccc2)on1)N1CCC(N2CCOCC2)CC1 the “activity change, negative = inhibition” value was “inactive”.
C=CCNc1nc(-c2ccccn2)nnc1-c1ccccc1 was tested, and the “activity change, negative = inhibition” value was “inactive”.
